Results: publication PMC5593424 (Bioorganic & medicinal chemistry letters, 2017)

Legend:
eIF4A [1] = target: T1, eIF4A (Homo sapiens, UniProt P60842); experiment: fluorescence-dequenching eIF4A helicase assay; type: biochemical; settings: 100 µM compound, relative to DMSO control, eIF4B and ATP
How it was run: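 RNA unwinding assay: a fluorescently labelled RNA strand is annealed to a template beside a black-hole quencher. Adding eIF4A, eIF4B and ATP releases the strand and dequenches the fluorophore. A large excess of blank template prevents reannealing. Test compounds used at 100 μM.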

eIF4A [2] = target: T1, eIF4A; experiment: malachite green eIF4A ATPase assay; type: biochemical; settings: for inhibition of eIF4A ATPase activity (IC50): 8-point dose-response, 500 nM eIF4A, 250 µM ATP
A549 lung cancer cells = experiment: MTT cytotoxicity, A549; type: cell-based; settings: 8-point dose response
How it was run: (§1)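 Cells exposed to an 8-point dose-response of test compound; viability read by MTT. Percent survival plotted against compound concentration on semi-log axes, and LD50 taken from that curve.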

[3] = tested on: MDA-MA-468 breast cancer cells; experiment: MTT cytotoxicity, MDA-MA-468; type: cell-based; settings: MDA-MA-468, MTT, 8-point dose response
How it was run: as §1

[4] = cited from earlier work
NCI-60 panel = settings: cited from earlier work
DDX39A = DDX39A (Homo sapiens, UniProt O00148); experiment: ATPase dose-response against DDX39A; type: biochemical; settings: 8-point dose-response
DDX39A, sequence (O00148 whole entry, species assumed): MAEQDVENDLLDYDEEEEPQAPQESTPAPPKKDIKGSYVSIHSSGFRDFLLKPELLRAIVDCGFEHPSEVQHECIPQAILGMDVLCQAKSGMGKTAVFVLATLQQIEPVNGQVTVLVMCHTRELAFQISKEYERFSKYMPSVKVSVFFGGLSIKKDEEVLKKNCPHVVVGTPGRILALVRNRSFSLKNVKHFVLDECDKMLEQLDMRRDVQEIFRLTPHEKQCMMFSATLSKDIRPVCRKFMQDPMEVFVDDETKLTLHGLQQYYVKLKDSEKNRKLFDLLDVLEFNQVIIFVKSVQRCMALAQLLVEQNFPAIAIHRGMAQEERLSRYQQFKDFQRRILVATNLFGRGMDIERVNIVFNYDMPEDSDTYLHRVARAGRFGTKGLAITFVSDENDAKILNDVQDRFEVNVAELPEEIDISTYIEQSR

T1 sequence (P60842 whole entry): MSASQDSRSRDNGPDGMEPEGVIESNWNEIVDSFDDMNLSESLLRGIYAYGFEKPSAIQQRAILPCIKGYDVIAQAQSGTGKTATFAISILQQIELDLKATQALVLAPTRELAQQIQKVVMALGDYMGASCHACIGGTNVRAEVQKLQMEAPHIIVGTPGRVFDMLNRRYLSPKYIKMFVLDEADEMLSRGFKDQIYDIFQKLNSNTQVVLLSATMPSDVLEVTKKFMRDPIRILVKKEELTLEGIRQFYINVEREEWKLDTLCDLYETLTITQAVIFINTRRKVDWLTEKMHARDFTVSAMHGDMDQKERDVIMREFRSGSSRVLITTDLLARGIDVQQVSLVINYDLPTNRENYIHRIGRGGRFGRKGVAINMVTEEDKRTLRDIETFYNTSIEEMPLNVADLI

SMILES | inhibition of eIF4A helicase activity (eIF4A [1]) | Ki (eIF4A [2]) | inhibition of eIF4A ATPase activity (IC50) (eIF4A [2]) | LD50 (A549 lung cancer cells) | LD50 [3] | antibiotic activity [4] | activity against the NCI-60 panel (NCI-60 panel) | inhibition of DDX39A (DDX39A)
C[C@H]1C[C@@]2(O[C@H]3C[C@H]4[C@@H]5CC[C@H]6C[C@H](O)CC[C@]6(C)[C@H]5[C@@H](O)C[C@]4(C)[C@H]3[C@@]2(C)O)OC1(C)C [Compound 3, hippuristanol, reference compound] | near complete inhibition | – | – | – | – | – | – | –
C=C1CC[C@@](C)(c2cc(Br)c(C)cc2O)[C@H]1C [Compound 2, allolaurinterol] | near complete inhibition | 3.86 µM | single-digit | 41.4 µM | 31.7 µM | antibiotic activity | – | –
CC(C)=C[C@@H]1C[C@H](C)c2c(O)cc(C)c3c2C1=C(C)C(=O)C3=O [Compound 1, elisabatin A] | – | – | single-digit | 40.2 µM | 35.2 µM | – | only modest activity | modest inhibition
